Source: ChEMBL document CHEMBL3739417, “Synthesis and biological evaluation of novel 4,5-disubstituted 2H-1,2,3-triazoles as cis-constrained analogues of combretastatin A-4” (2015)

Experiments:
Type in all cases: functional
[1] = Growth inhibition of human SNB75 cells after 48 hrs by sulforhodamine B assay; conditions: SNB-75, 48 h
Outline: (§1)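 NCI-60 panel screen by SRB assay (Rubinstein method). Percentage growth taken from optical density of SRB colour, read before and 48 hrs after exposure to compound or vehicle control. All analogues first screened at 10^-5 M. Analogues giving 60% growth inhibition at that level in at least eight lines then went to a five-concentration dose-response study.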

A549 = assay: Growth inhibition of human A549/ATCC cells after 48 hrs by sulforhodamine B assay; conditions: A549, 48 h; outline: as §1
NCI-H460 = assay: Growth inhibition of human NCI-H460 cells after 48 hrs by sulforhodamine B assay; conditions: NCI-H460, 48 h; outline: as §1
MDA-MB-231 = assay: Growth inhibition of human MDA-MB-231 cells after 48 hrs by sulforhodamine B assay; conditions: MDA-MB-231, 48 h; outline: as §1
[2] = Growth inhibition of human SKOV3 cells after 48 hrs by sulforhodamine B assay; conditions: SK-OV-3, 48 h; outline: as §1
MDA-MB-435 = assay: Growth inhibition of human MDA-MB-435 cells after 48 hrs by sulforhodamine B assay; conditions: MDA-MB-435, 48 h
Outline: (§2)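 NCI-60 sulforhodamine B screen. Compounds were first tested at a single dose of 10⁻⁵ M; hits, defined as ≥60% growth inhibition in at least eight lines, went on to a five-concentration dose–response. SRB optical density was read before and 48 h after exposure to compound or vehicle. Percentage growth was calculated from OD.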

[3] = Growth inhibition of human UO31 cells after 48 hrs by sulforhodamine B assay; conditions: UO-31, 48 h; outline: as §1
[4] = Growth inhibition of human IGROV1 cells after 48 hrs by sulforhodamine B assay; conditions: IGROV-1, 48 h; outline: as §1
MDA-MB-468 = assay: Growth inhibition of human MDA-MB-468 cells after 48 hrs by sulforhodamine B assay; conditions: MDA-MB-468, 48 h; outline: as §1
MCF7 = assay: Growth inhibition of human MCF7 cells after 48 hrs by sulforhodamine B assay; conditions: MCF7, 48 h; outline: as §1
K562 = assay: Growth inhibition of human K562 cells after 48 hrs by sulforhodamine B assay; conditions: K562, 48 h; outline: as §1
SR = assay: Growth inhibition of human SR cells after 48 hrs by sulforhodamine B assay; outline: as §1
[5] = Growth inhibition of human NCI-ADR-RES cells after 48 hrs by sulforhodamine B assay; outline: as §1
[6] = Growth inhibition of human SF295 cells after 48 hrs by sulforhodamine B assay; conditions: SF-295, 48 h; outline: as §1
ACHN = assay: Growth inhibition of human ACHN cells after 48 hrs by sulforhodamine B assay; outline: as §1
[7] = Growth inhibition of human HCT116 cells after 48 hrs by sulforhodamine B assay; conditions: HCT-116, 48 h; outline: as §1
[8] = Growth inhibition of human SF268 cells after 48 hrs by sulforhodamine B assay; conditions: SF-268, 48 h; outline: as §1
SK-MEL-2 = assay: Growth inhibition of human SK-MEL-2 cells after 48 hrs by sulforhodamine B assay; conditions: SK-MEL-2, 48 h; outline: as §1
[9] = Growth inhibition of human MOLT4 cells after 48 hrs by sulforhodamine B assay; conditions: MOLT-4, 48 h; outline: as §1
CCRF-CEM = assay: Growth inhibition of human CCRF-CEM cells after 48 hrs by sulforhodamine B assay; outline: as §1
[10] = Growth inhibition of human RPMI8226 cells after 48 hrs by sulforhodamine B assay; conditions: RPMI-8226, 48 h; outline: as §1
[11] = Growth inhibition of human HCT15 cells after 48 hrs by sulforhodamine B assay; conditions: HCT-15, 48 h; outline: as §1
SK-MEL-5 = assay: Growth inhibition of human SK-MEL-5 cells after 48 hrs by sulforhodamine B assay; conditions: SK-MEL-5, 48 h; outline: as §1
[12] = Growth inhibition of human HOP92 cells after 48 hrs by sulforhodamine B assay; conditions: HOP-92, 48 h; outline: as §1
CAKI-1 = assay: Growth inhibition of human CAKI-1 cells after 48 hrs by sulforhodamine B assay; conditions: CAKI-1, 48 h; outline: as §1
KM12 = assay: Growth inhibition of human KM12 cells after 48 hrs by sulforhodamine B assay; conditions: KM12, 48 h; outline: as §1
[13] = Growth inhibition of human SW620 cells after 48 hrs by sulforhodamine B assay; conditions: SW-620, 48 h; outline: as §1
U-251 = assay: Growth inhibition of human U251 cells after 48 hrs by sulforhodamine B assay; conditions: U-251, 48 h; outline: as §1
[14] = Growth inhibition of human HCC2998 cells after 48 hrs by sulforhodamine B assay; conditions: HCC 2998, 48 h; outline: as §1
[15] = Growth inhibition of human PC3 cells after 48 hrs by sulforhodamine B assay; conditions: PC-3, 48 h; outline: as §1
[16] = Growth inhibition of human DU145 cells after 48 hrs by sulforhodamine B assay; conditions: DU-145, 48 h; outline: as §1
[17] = Growth inhibition of human LOXIMVI cells after 48 hrs by sulforhodamine B assay; conditions: LOX IMVI; outline: as §1
[18] = Growth inhibition of human HOP62 cells after 48 hrs by sulforhodamine B assay; conditions: HOP-62, 48 h; outline: as §1
A498 = assay: Growth inhibition of human A498 cells after 48 hrs by sulforhodamine B assay; conditions: A498, 48 h; outline: as §2
HT-29 = assay: Growth inhibition of human HT-29 cells after 48 hrs by sulforhodamine B assay; conditions: HT-29, 48 h; outline: as §1
NCI-H23 = assay: Growth inhibition of human NCI-H23 cells after 48 hrs by sulforhodamine B assay; conditions: NCI-H23, 48 h; outline: as §1
[19] = Growth inhibition of human OVCAR3 cells after 48 hrs by sulforhodamine B assay; conditions: OVCAR-3, 48 h; outline: as §2
[20] = read-out: LD50 (the source's name)

Q: With `COc1ccc(-c2n[nH]nc2-c2cc(OC)cc(OC)c2)cc1` as the molecule, how does the GI50 [1] read?
A: 14 nM

Q: And the CC50 [1, 20]?
A: > 100000 nM

Q: What about the GI50 (A549) of the same molecule?
A: 37 nM

Q: What about the CC50 (A549; [20]) of the same molecule?
A: > 100000 nM

Q: What about the GI50 (NCI-H460) of the same molecule?
A: 34 nM

Q: What about the CC50 (NCI-H460; [20]) of the same molecule?
A: > 100000 nM

Q: What about the GI50 (MDA-MB-231) of the same molecule?
A: 46 nM

Q: What about the CC50 (MDA-MB-231; [20]) of the same molecule?
A: > 100000 nM

Q: And the GI50 [2]?
A: 46 nM

Q: And the LC50 (concentration killing 50% of cells) ([2]; read-out: LD50)?
A: > 100000 nM

Q: What about the GI50 (MDA-MB-435) of the same molecule?
A: < 10 nM

Q: What about the TGI (MDA-MB-435) of the same molecule?
A: 10 nM

Q: What about the LC50 (concentration killing 50% of cells) (MDA-MB-435; read-out: LD50) of the same molecule?
A: > 100000 nM

Q: And the GI50 [3]?
A: 20 nM

Q: And the LC50 (concentration killing 50% of cells) ([3]; read-out: LD50)?
A: > 100000 nM

Q: And the GI50 [4]?
A: 51 nM

Q: And the CC50 [4, 20]?
A: > 100000 nM

Q: And the GI50 (MDA-MB-468)?
A: 23 nM

Q: And the CC50 (MDA-MB-468; [20])?
A: > 100000 nM

Q: What about the GI50 (MCF7) of the same molecule?
A: 25 nM

Q: And the CC50 (MCF7; [20])?
A: > 100000 nM

Q: What about the GI50 (K562) of the same molecule?
A: < 10 nM

Q: What about the CC50 (K562; [20]) of the same molecule?
A: > 100000 nM

Q: And the GI50 (SR)?
A: < 10 nM

Q: What about the LC50 (concentration giving 50% net cell kill) (SR; read-out: LD50) of the same molecule?
A: > 100000 nM

Q: And the GI50 [5]?
A: < 10 nM

Q: And the CC50 [5, 20]?
A: > 100000 nM

Q: And the GI50 [6]?
A: 11 nM

Q: And the CC50 [6, 20]?
A: > 100000 nM

Q: What about the GI50 (ACHN) of the same molecule?
A: 145 nM

Q: What about the CC50 (ACHN; [20]) of the same molecule?
A: > 100000 nM

Q: And the GI50 [7]?
A: < 10 nM

Q: What about the CC50 [7, 20] of the same molecule?
A: > 100000 nM

Q: And the GI50 [8]?
A: 177 nM

Q: And the CC50 [8, 20]?
A: > 100000 nM

Q: What about the GI50 (SK-MEL-2) of the same molecule?
A: 56 nM

Q: What about the CC50 (SK-MEL-2; [20]) of the same molecule?
A: > 100000 nM

Q: And the GI50 [9]?
A: 48 nM

Q: And the CC50 [9, 20]?
A: > 100000 nM

Q: What about the GI50 (CCRF-CEM) of the same molecule?
A: 32 nM

Q: And the LC50 (concentration killing 50% of cells) (CCRF-CEM; read-out: LD50)?
A: > 100000 nM

Q: And the GI50 [10]?
A: 37 nM

Q: And the CC50 [10, 20]?
A: > 100000 nM

Q: What about the GI50 [11] of the same molecule?
A: < 10 nM

Q: And the CC50 [11, 20]?
A: > 100000 nM

Q: And the GI50 (SK-MEL-5)?
A: 27 nM

Q: And the CC50 (SK-MEL-5; [20])?
A: > 100000 nM

Q: What about the GI50 [12] of the same molecule?
A: < 10 nM

Q: What about the CC50 [12, 20] of the same molecule?
A: > 100000 nM

Q: And the GI50 (CAKI-1)?
A: 50 nM

Q: And the CC50 (CAKI-1; [20])?
A: > 100000 nM

Q: And the GI50 (KM12)?
A: 30 nM

Q: What about the LC50 (concentration killing 50% of cells) (KM12; read-out: LD50) of the same molecule?
A: > 100000 nM

Q: What about the GI50 [13] of the same molecule?
A: 30 nM

Q: What about the LD50 (concentration killing 50% of cells) [13] of the same molecule?
A: > 100 µM

Q: And the GI50 (U-251)?
A: 38 nM

Q: What about the CC50 (U-251; [20]) of the same molecule?
A: > 100000 nM

Q: What about the GI50 [14] of the same molecule?
A: 46 nM

Q: And the CC50 [14, 20]?
A: > 100000 nM

Q: What about the GI50 [15] of the same molecule?
A: 42 nM

Q: And the CC50 [15, 20]?
A: > 100000 nM

Q: And the GI50 [16]?
A: 45 nM

Q: And the CC50 [16, 20]?
A: > 100000 nM

Q: What about the GI50 [17] of the same molecule?
A: 76 nM

Q: And the CC50 [17, 20]?
A: > 100000 nM

Q: What about the GI50 [18] of the same molecule?
A: 25 nM

Q: What about the LC50 (concentration killing 50% of cells) ([18]; read-out: LD50) of the same molecule?
A: > 100000 nM

Q: And the GI50 (A498)?
A: < 10 nM

Q: And the LC50 (50% net cell kill) (A498; read-out: LD50)?
A: > 100000 nM

Q: What about the GI50 (HT-29) of the same molecule?
A: 48 nM

Q: What about the LC50 (concentration killing 50% of cells) (HT-29; read-out: LD50) of the same molecule?
A: > 100000 nM

Q: What about the GI50 (NCI-H23) of the same molecule?
A: 38 nM

Q: And the LC50 (concentration giving 50% cell kill) (NCI-H23; read-out: LD50)?
A: > 100000 nM

Q: And the GI50 [19]?
A: 24 nM

Q: And the LC50 (concentration giving 50% net cell kill) ([19]; read-out: LD50)?
A: > 100000 nM
